The values below come from ChEMBL document CHEMBL4038302, “Fibroblast Activation Protein α Activated Tripeptide Bufadienolide Antitumor Prodrug with Reduced Cardiotoxicity” (J Med Chem, 2017).

Active and inactive are the calls of the source. The calls are words filed in the database; no cut-off is given here.

Series [1] deals with T1, Prolyl endopeptidase FAP (Homo sapiens, UniProt Q12884).
T1 sequence (Q12884 whole entry): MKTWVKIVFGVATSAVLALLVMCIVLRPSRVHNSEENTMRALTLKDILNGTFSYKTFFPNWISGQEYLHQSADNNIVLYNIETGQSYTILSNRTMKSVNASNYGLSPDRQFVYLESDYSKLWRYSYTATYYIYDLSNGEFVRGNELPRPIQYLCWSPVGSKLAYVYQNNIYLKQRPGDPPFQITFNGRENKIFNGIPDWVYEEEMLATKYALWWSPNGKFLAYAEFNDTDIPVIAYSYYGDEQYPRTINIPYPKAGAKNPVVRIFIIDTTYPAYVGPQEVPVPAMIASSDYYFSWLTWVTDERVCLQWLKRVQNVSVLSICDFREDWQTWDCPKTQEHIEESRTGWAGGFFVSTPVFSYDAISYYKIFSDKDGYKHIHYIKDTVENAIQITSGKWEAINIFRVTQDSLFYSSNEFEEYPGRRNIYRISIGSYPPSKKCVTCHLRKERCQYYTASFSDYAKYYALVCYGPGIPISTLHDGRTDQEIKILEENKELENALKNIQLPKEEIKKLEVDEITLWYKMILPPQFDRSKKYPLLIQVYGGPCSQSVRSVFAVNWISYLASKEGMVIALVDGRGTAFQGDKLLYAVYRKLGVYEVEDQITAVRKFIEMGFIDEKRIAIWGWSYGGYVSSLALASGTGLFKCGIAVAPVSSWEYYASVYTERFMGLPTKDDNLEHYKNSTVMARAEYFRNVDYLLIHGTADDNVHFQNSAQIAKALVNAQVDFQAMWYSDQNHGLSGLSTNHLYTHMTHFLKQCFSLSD
Description: Prodrug activation assessed as recombinant human FAP-alpha mediated (S)-((3S,5R,8R,9S,10S,11S,13R,14S,17R)-11,14-dihydroxy-10,13-dimethyl-12-oxo-17-(2-oxo-2H-pyran-5-yl)hexadecahydro-1H-cyclopenta[a]phenanthren-3-yl) 2-aminopropanoate formation […] after 90 mins by UPLC-MS/MS analysis. The conditions noted are these: 1.5 h. Put shortly: (§1)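 Prodrug at 0.625–40 μmol/L incubated with rhFAPα at 0.45 μg/mL and internal standard in 0.2 mL PBS, pH 7.4, at 37 °C for 90 min. Quenched with MeCN and spun at 18 000g for 15 min; product measured by UPLC-MS/MS. S50 and Vmax fitted with an allosteric sigmoidal model; CLint = Vmax/S50. Three independent experiments.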

The nature of series [2]: Cytotoxicity in BMSC (unknown origin) assessed as cell viability at 1000 nmol/L after 72 hrs by MTT assay. Type of series: cell-based. The conditions noted are these: unidentified, 1 µM. Background: Tetrazolium dyes change colour on reduction, which living cells bring about.
For series [3], the system named is MDA-MB-435. Description: Antiproliferative activity against wild type human MDA-MB-435 cells expressing FAP-alpha incubated for 48 hrs by MTT assay. Type of series: functional, cell-based. The conditions noted are these: MDA-MB-435, 48 h. An outline of the steps: (§2)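 Cells grown in DMEM with 10% FBS and 1% penicillin-streptomycin at 37 °C, 5% CO2; 10% heat-inactivated FBS used during cytotoxicity testing to exclude serum FAP activity. Viability read by MTT; IC50 as mean ± SEM of at least three independent experiments. Transfected lines were made from MDA-MB-231 with human FAPα plasmid or empty pCMV6-Entry vector and checked by Western blot at 48 h.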

For series [4], the system named is MCF7. Description: Antiproliferative activity against FAP-alpha deficient human MCF7 cells incubated for 48 hrs by MTT assay. Type of series: functional, cell-based. The conditions noted are these: MCF7, 48 h. An outline of the steps: as §2
The subject of series [5] is MDA-MB-231. Description: Antiproliferative activity against FAP-alpha deficient human MDA-MB-231 cells incubated for 48 hrs by MTT assay. Format: functional, cell-based. The conditions noted are these: MDA-MB-231, 48 h. An outline of the steps: as §2
The subject of series [6] is MDA-MB-231. Description: Antiproliferative activity against human MDA-MB-231 cells assessed as decrease in cell viability at 62.5 to 500 nmol/L after 72 hrs by MTT assay. Type of series: functional, cell-based.
In series [7] the test system is MDA-MB-231. Description: Antiproliferative activity against human MDA-MB-231 cells transfected with pCMV6 incubated for 48 hrs by MTT assay. Format: functional, cell-based. The conditions noted are these: MDA-MB-231, 48 h. Put shortly:
as §2

Series [8] has as its system MDA-MB-231. Description: Antiproliferative activity against human MDA-MB-231 cells transfected with human FAP-alpha incubated for 48 hrs by MTT assay. Type of series: functional, cell-based. The conditions noted are these: MDA-MB-231, 48 h. An outline of the steps:
as §2

In series [9] the test system is [H][C@]12CC[C@@]3([H])[C@@]4(O)CC[C@H](c5ccc(=O)oc5)[C@@]4(C)C(=O)[C@@H](O)[C@]3([H])[C@@]1(C)CC[C@H](OC(=O)[C@H](C)NC(=O)[C@@H]1CCCN1C(=O)CNC(=O)OCc1ccccc1)C2. Description: Prodrug activation assessed as recombinant human FAP-alpha mediated (S)-((3S,5R,8R,9S,10S,11S,13R,14S,17R)-11,14-dihydroxy-10,13-dimethyl-12-oxo-17-(2-oxo-2H-pyran-5-yl)hexadecahydro-1H-cyclopenta[a]phenanthren-3-yl) 2-aminopropanoate formation by measuring concentration of test compound gives half-maximal activity after 90 mins by UPLC-MS/MS analysis. Put shortly: as §1

The test system of series [10] is [H][C@]12CC[C@@]3([H])[C@@]4(O)CC[C@H](c5ccc(=O)oc5)[C@@]4(C)C(=O)[C@@H](O)[C@]3([H])[C@@]1(C)CC[C@H](OC(=O)[C@@H](NC(=O)[C@@H]1CCCN1C(=O)CNC(=O)OCc1ccccc1)C(C)C)C2. Description: Prodrug activation assessed as recombinant human FAP-alpha mediated (S)-((3S,5R,8R,9S,10S,11S,13R,14S,17R)-11,14-dihydroxy-10,13-dimethyl-12-oxo-17-(2-oxo-2H-pyran-5-yl)hexadecahydro-1H-cyclopenta[a]phenanthren-3-yl) 2-amino-3-methylbutanoate formation by measuring concentration of test compound gives half-maximal activity after 90 mins by UPLC-MS/MS analysis. An outline of the steps:
as §1

The test system of series [11] is [H][C@]12CC[C@@]3([H])[C@@]4(O)CC[C@H](c5ccc(=O)oc5)[C@@]4(C)C(=O)[C@@H](O)[C@]3([H])[C@@]1(C)CC[C@H](OC(=O)[C@H](Cc1c[nH]c3ccccc13)NC(=O)[C@@H]1CCCN1C(=O)CNC(=O)OCc1ccccc1)C2. Kind of series: Prodrug activation assessed as recombinant human FAP-alpha mediated (S)-((3S,5R,8R,9S,10S,11S,13R,14S,17R)-11,14-dihydroxy-10,13-dimethyl-12-oxo-17-(2-oxo-2H-pyran-5-yl)hexadecahydro-1H-cyclopenta[a]phenanthren-3-yl) 2-amino-3-(1H-indol-3-yl)propanoate formation by measuring concentration of test compound gives half-maximal activity after 90 mins by UPLC-MS/MS analysis. An outline of the steps: as §1

Series [12] has as its system [H][C@]12CC[C@@]3([H])[C@@]4(O)CC[C@H](c5ccc(=O)oc5)[C@@]4(C)C(=O)[C@@H](O)[C@]3([H])[C@@]1(C)CC[C@H](OC(=O)Cc1ccc(NC(=O)[C@@H]3CCCN3C(=O)CNC(=O)OCc3ccccc3)cc1)C2. Kind of series: Prodrug activation assessed as recombinant human FAP-alpha mediated 5-((3S,5R,8R,9S,10S,11S,13R,14S,17R)-3-(2-(4-aminophenyl)acetyl)-11,14-dihydroxy-10,13-dimethyl-12-oxohexadecahydro-1H-cyclopenta[a]phenanthren-17-yl)-2H-pyran-2-one formation by measuring concentration of test compound gives half-maximal activity after 90 mins by UPLC-MS/MS analysis. An outline of the steps: as §1

In the case of `C[C@H](NC(=O)[C@@H]1CCCN1C(=O)CNC(=O)OCc1ccccc1)C(=O)O[C@H]1CC[C@@]2(C)[C@H](CC[C@@H]3[C@@H]2[C@H](O)C(=O)[C@]2(C)[C@@H](c4ccc(=O)oc4)CC[C@]32O)C1`, the CL in [1] was 23240 µL/min/mg.

In general, IC50 refers to the concentration that gives 50% inhibition. Read a low IC50 as greater potency in that assay. `C[C@]12CC[C@H](OC(=O)[C@@H](N)Cc3c[nH]c4ccccc34)C[C@H]1CC[C@@H]1[C@@H]2[C@H](O)C(=O)[C@]2(C)[C@@H](c3ccc(=O)oc3)CC[C@]12O`: the Activity result in series [2] is recorded as “Non-Toxic”. The half-inhibitory concentration (IC50) in series [3] was found to be 10 nM; in series [4] it was 1.06 nM; in [5], 4.81 nM; in series [7], 5.19 nM; in series [8], 7.19 nM. Besides, the outcome in series [6] was Active.

One may read the Vmax as the top rate of the reaction or transport when substrate is in excess. As to Prolyl endopeptidase FAP (Homo sapiens), the K0.5 came out at 21.3 µM in [9], 34.5 µM in series [10], 10.4 µM in series [11] and 3.68 µM in series [12]. Moreover, the Vmax is 0.494 µmol/min/mg in [9], 0.044 µmol/min/mg in series [10], 0.682 µmol/min/mg in [11] and 0.026 µmol/min/mg in series [12].
